# Source: PubChem BioAssay (SRMLSC)
# The entries come from a sample that favours hits as a whole.
# Fibroblast inh – blocks proliferation of human lung fibroblasts; LL 47 human lung fibroblast viability, ATP luminescence; active compounds read low; viability, % at 10 µM; hit rate 1.1% among 85,000; AID 719;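 active = viability at or below 50% in the single dose screen; inactive = viability above 50%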;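 note: compound exposure lasted 72 h before the ATP readout; 100% = median luminescence of untreated cell-only wells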
#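 Benchmarks: Cell-only wells, no compound | Test system: LL 47 human lung fibroblasts, passage 12 or lower | Input: 1,150 cells/well | Measured by: CellTiter-Glo luminescence measuring cellular ATP | Medium: IMEM, 15% FBS supplement | Schedule: Overnight attachment after seeding, then 72 h compound exposure at 37 °C | Doses: Compound addition at 0.1% DMSO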
# PTEN del growth – growth suppressors of cells with PTEN tumor suppressor deletion. viability, % at 10 µM. hit rate 1.2% among 140,000. HCT116 PTEN-null viability, CellTiter-Glo, 60 h; active compounds read low. AID 827;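 active = viability at or below a set limit, 4 SD under the median of all tested compounds, cut at about 3.7% in these data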;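 note: PTEN knockout HCT116 line with beta catenin targeted HCT116 as companion control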
# bCat KO growth – beta-catenin-lacking colon tumor cell growth suppression; AID 818; hit rate 1.5% among 140,000; viability, % at 10 µM; HCT116 beta-catenin knockout viability, CellTiter-Glo, 60 h; active compounds read low;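 active = viability at or under a set limit, the compound median less 4 SD, cut at about 6% in these data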;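 note: 0% = Hyamine 1622 control at 20 µM and 100% = untreated cell control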
# H69AR inhibit – blocks growth of human H69AR lung tumor cells; AID 598; hit rate 6% among 85,000; H69AR lung tumor viability, ATP luminescence, 72 h; active compounds read low; viability, % at 10 µM;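 active = viability at or below 40%; inactive = viability above 40%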;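 note: multidrug resistant small cell line overexpressing MRP-1 efflux transporter; 100% = mean luminescence of untreated control wells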
# HUVEC prolif 384 – human endothelial cell proliferation inhibition. HUVEC proliferation, CellTiter-Glo luminescence, 72 h; active compounds read low. viability, % at 10 µM (by protocol). hit rate 1.1% among 86,000;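 active = viability at or below 30%; inactive = viability above 30%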;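 note: 100% = median luminescence of DMSO-only cell control wells on each plate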
# Active calls of the source: *; x = not tested or not shown.
SMILES,Fibroblast inh,PTEN del growth,bCat KO growth,H69AR inhibit,HUVEC prolif 384
COC(=O)/C(=C(/F)Sc1cc(C)c(O)c(C)c1)C(F)(F)F,9.3*,78,80,2.7*,23*
Cc1ccc(CNC(=O)/C=C/c2ccc(S(=O)(=O)N3CCOCC3)cc2)cc1,x,100,94,x,x
CC(C)c1ccccc1NC(=O)COC(=O)c1ccc(Cl)c(S(=O)(=O)N2CCCCCC2)c1,x,93,95,x,x
CCCC1C2CN(C(C)C)CC=C2C(C#N)=C(N)C1(C#N)C#N (stereo unspecified),97,100,103,21*,94
CC1CCCC(C)N1c1nnc(NC(=O)c2cc(-c3ccc(Br)cc3)on2)s1 (stereo unspecified),x,93,79,x,x
COc1ccc(Nc2nc(N3CCCCC3)nc(N3CCCCC3)n2)c(OC)c1,94,x,x,86,96
CCCC(C)NCC(=O)Nc1ccccc1-c1ccccc1 (stereo unspecified),x,90,88,x,x
N#Cc1c(C(F)(F)F)cc(-c2ccc(Cl)c(Cl)c2)nc1SCCN1CCOCC1,x,76,75,x,x
O=C(C[n+]1cnn(CC(=O)c2ccc(Cl)cc2Cl)c1)c1ccc([N+](=O)[O-])cc1,x,68,57,x,x
CCCCCCn1cnc2c(c1=O)c1nc3ccccc3nc1n2/N=C/c1ccco1,97,96,96,85,74
CN(C)CCCNS(=O)(=O)c1ccc(N2CCC(c3ccc(Cl)cc3)=N2)cc1,1.6*,1.1*,1.2*,0.5*,3.2*
CSc1nsc(/C=C/Nc2cccc(Cl)c2)c1C#N,97,62,66,29*,93
Clc1ccccc1CSc1nncn1NC/C=C/c1ccccc1,x,79,80,x,x
COc1cc(NC(=S)NCCCN2CCOCC2)cc(OC)c1,x,91,95,x,x
CCOc1cc(-n2cnnn2)c(OCC)cc1NC(=O)c1cc2ccc(N(CC)CC)cc2oc1=O,86,x,x,13*,34
O=C(Nc1nnc(-c2ccc3c(c2)CCCC3)o1)C1CCCCC1,80,59,43,49,70
CC1CC(C)CN(c2ccc([N+](=O)[O-])cc2-c2nn[nH]n2)C1 (stereo unspecified),x,95,97,x,x
O=c1[nH][nH]c(-c2ccccc2O)c1C(C[N+](=O)[O-])c1ccccc1 (stereo unspecified),x,4,5.7*,x,x
O=C(Nc1ccccc1NC(=O)NC1CCCCC1)NC1CCCCC1,51,4,26,0.6*,3.6*
COc1ccccc1C(O)(C(=O)NN(C)c1ccccc1)c1ccccc1OC,x,81,90,x,x
CCSC1(SCC)N=C(N)C2(C#N)C(c3ccc(OC)c(OC)c3OC)C12C#N (stereo unspecified),51,85,76,2.1*,45
COC(=O)CC/C(O)=C1\C(=O)CC(C)(C)CC1=Nc1ccccc1OC,94,85,104,29*,93
COC(=O)c1cc(=O)n(CCc2ccccc2F)c(=Nc2ccc(F)c(Cl)c2)s1,16*,11,8,1.5*,8.9*
O=[N+]([O-])c1ccc(-c2cnc(SC(c3ccccc3)c3ccccc3)[nH]2)cc1,x,23,3.9*,x,x
CC1CN(S(=O)(=O)c2ccc(C(=O)Nc3nnc(-c4ccc5c(c4)CCCC5)o3)cc2)CC(C)O1 (stereo unspecified),39*,13,13,17*,7.0*
SMILES,Fibroblast inh,PTEN del growth,bCat KO growth,H69AR inhibit,HUVEC prolif 384
N=c1nc(N)nc2n1NC(c1ccc(F)cc1)=CS2,91,76,70,93,30*
CC1CCc2ccc(F)cc2N1S(=O)(=O)c1cccs1 (stereo unspecified),89,46,44,27*,83
CCC(=O)Nc1nonc1-c1nc2ccccc2n1Cc1ccc(Cl)c(Cl)c1,85,x,x,16*,38
CC1CCC(C(C)C)C(OC(=O)Cn2c(-c3ccccc3)[n+](C)c3ccccc32)C1 (stereo unspecified),x,1.9*,1.4*,x,x
Cc1cc(C)cc(NC(=O)/C=C/c2ccc([N+](=O)[O-])s2)c1,x,14,26,x,x
N/C(Cc1ccc([N+](=O)[O-])cc1)=N\OC(=O)c1ccc2ccccc2c1,74,78,76,66,24*
N#C[C@H]1[C@H](c2ccccc2)[C@](C#N)(C(=O)c2ccccc2)[C@@H]2C=Cc3ccccc3N21,x,3.3*,5.3*,x,x
Cc1ccc(C)c(CSc2nnc(CCN)o2)c1,71,87,76,31*,55
CCN1C(=O)C(O)(CC(=O)c2ccc3c(c2)OCCO3)c2ccccc21 (stereo unspecified),97,93,104,103,100
CCOc1ccccc1-c1cc(-c2ccc(OC)cc2)nc2c1c(=O)n(C)c(=O)n2C,94,x,x,21*,84
Cc1ccccc1C(=O)NNC(=O)CSc1nnc(-c2ccncc2)n1-c1ccccc1,x,90,89,x,x
CC(C)NC(=O)c1ccc2c(c1)S(=O)(=O)c1ccccc1C2=O,107,102,104,83,105
COc1ccc(-c2cc(C(F)F)n3ncc(C(=O)N4CCN5CCCC5C4)c3n2)cc1 (stereo unspecified),97,59,59,38*,98
O=C(O)C1CCCN1C(=O)OCc1ccccc1 (stereo unspecified),95,100,101,95,105
O=C(O)C1C2C=CC(C3CC23)C1C(=O)N1CCc2ccccc21 (stereo unspecified),93,85,94,90,95
Cc1ccccc1CS(=O)(=O)c1snnc1C,x,91,96,x,x
CCOc1ccc(C(=O)NC(=S)NC2CCCC2)cc1[N+](=O)[O-],x,91,90,x,x
COc1cc(/C=C(\C#N)c2ccccn2)ccc1OCC(=O)Nc1ccc(Br)cc1,x,5,5.4*,x,x
Cc1ccc(C)c(NS(=O)(=O)c2ccc3c(c2)Cc2cc(S(=O)(=O)Nc4cc(C)ccc4C)ccc2-3)c1,x,6,15,x,x
O=C(Nc1cccc(Cl)c1)N1CCN2C(=O)c3ccccc3C12c1ccccc1 (stereo unspecified),82,61,80,85,82
S=C(c1ccc(-c2cc(Cl)ccc2Cl)o1)N1CCOCC1,86,73,79,92,81
Cc1cc(NC(c2ccc(Cl)cc2)c2ccc3cccnc3c2O)no1 (stereo unspecified),8.1*,10,4.3*,48,11*
Cc1ccc(-c2cc(C(=O)NCc3ccccn3)c3ccccc3n2)cc1C,x,1.9*,3.4*,x,x
CC1CCN(C(=O)CSc2nnc(-c3cccnc3)n2C2CCCCC2)CC1,x,100,100,26*,101
O=S(=O)(c1ccc(N2CCC(c3ccc(Cl)cc3)=N2)cc1)N(CCO)CCO,88,80,79,13*,47
SMILES,Fibroblast inh,PTEN del growth,bCat KO growth,H69AR inhibit,HUVEC prolif 384
COc1cc2nc(N3CCN(C(=O)C4COc5ccccc5O4)CC3)nc(N)c2cc1OC (stereo unspecified),99,9,4.6*,29*,62
c1ccc(-n2ncc3c(NCCCN4CCOCC4)ncnc32)cc1,106,88,93,84,95
CSc1nnc2n(-c3ccc(C)cc3)c(=O)c3c4c(sc3n12)COC(C(C)C)C4 (stereo unspecified),37*,11,6,36*,61
c1cncc(-c2nc(-c3cccs3)cs2)c1,92,99,89,75,84
Cc1ccc(-n2sc3ccccc3c2=O)cc1,x,1.1*,1.4*,x,x
COc1ccc(-n2nc(C(=O)Nc3nc4ccc(OC)cc4s3)c3ccccc3c2=O)cc1,x,20,26,x,x
